Test results from the array DNA melting data of Ke et al. (doi:10.1101/2024.01.08.574731).

What was measured:
[1] = melting temperature; fluorescence melt of hairpins on a sequencing array, two-state fit, raised by 9.35 °C to match UV melts; details: sodium 0.088 M
In short: (§1)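 Bootstrapped two-state fits yielded melting temperature and folding enthalpy for library hairpins. Cy3 fluorescence, with annealed Cy3 and quencher oligos, was imaged on a sequenced MiSeq flow cell in 50 mM Na-HEPES pH 8.0, 25 mM NaCl in 2.5 °C steps up to 60 °C, and normalised to pre-quench Cy3 and to control constructs. Four replicates were combined by inverse variance, and fitted temperatures were raised by 9.35 °C to match UV melts.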

[2] = folding enthalpy; higher = less favourable; fluorescence melt of hairpins on a sequencing array, two-state fit; details: sodium 0.088 M
In short: as §1

Row | Sequence | Tm [1] [°C] | folding enthalpy [2] [kcal/mol]
1 | GTCGGCGAAAGCCCGAC ((((((....))).))) | 64.7 | -21.9
2 | GTCGGCGAAAGCCCGGAC ((((((....)))..))) | 42.4 | -14.2
3 | GTCGGCGAAAGCCTCGAC ((((((....)))..))) | 42.4 | -14.7
4 | GTCGGCGGAAACACCGAC (((((.(....).))))) | 55.3 | -37.9
5 | GTCGGCGGAAACGCCAAC ((.((((....)))).)) | 48.2 | -12.7
6 | GTCGGCGGAAACGCTGAC (((.(((....))).))) | 63.1 | -39.3
7 | GTCGGCGGAAACGCTGGC (.(.(((....))).).) | 50.5 | -21.2
8 | GTCGGGCCGAAAGGCGAC (((..(((....)))))) | 51 | -14.5
9 | GTCGGGCGAAAGCCGGAC (((.(((....))).))) | 67.7 | -27.7
10 | GTCGGGGGAAACCCCGGC (.(((((....))))).) | 62.5 | -22
11 | GTCGGGTCGAAAGACGAC (((..(((....)))))) | 47.4 | -19.8
12 | GTCGGTGCGAAAGCAGAC (((..(((....)))))) | 45.2 | -14.2
13 | GTCGTAGAAATACGAC ((((((....)))))) | 56 | -38
14 | GTCGTATCGAAAGATGAC (((..(((....)))))) | 34.1 | -20
15 | GTCGTCGAAAGACAAGAC ((((((....)))..))) | 44.7 | -20
16 | GTCGTCGAAAGACACGAC ((((((....)))..))) | 48.1 | -16.7
17 | GTCGTCGAAAGACGGGAC ((((((....)))..))) | 41.4 | -10.3
18 | GTCGTGCGAAAGCAGGAC (((.(((....))).))) | 64.5 | -35.9
19 | GTCGTTCCGAAAGGAGAC (((..(((....)))))) | 35.1 | -22
20 | GTCGTTCGAAAGAAGGAC (((.(((....))).))) | 52.2 | -38.1
21 | GTCGTTGAAAAACGAC ((((((....)))))) | 61.6 | -35.2
22 | GTCGTTGGAAACAACAAC ((.((((....)))).)) | 34.8 | -17.7
23 | GTCGTTGGAAACAACGAC (((((((....))))))) | 67.6 | -41.6

Row | Sequence | Tm [1] [°C] | folding enthalpy [2] [kcal/mol]
24 | GTCGTTGGAAACAACGGC (.(((((....))))).) | 55.1 | -39.6
25 | GTCGTTGGAAACAGTGAC (((..((....))..))) | 32.4 | -13.5
26 | GTCTAAACGAAAGTTGAC (((..(((....)))))) | 34.5 | -17.7
27 | GTCTAACGAAAGTTGAC (((.(((....)))))) | 43.6 | -24.9
28 | GTCTAACGAAAGTTGGAC (((.(((....))).))) | 52 | -19.8
29 | GTCTAACGAAAGTTTGAC (((.(((....))).))) | 47.6 | -36.7
30 | GTCTAAGAAATTAGAC ((((((....)))))) | 40.4 | -25.8
31 | GTCTAAGGAAACTTGGAC (((.(((....))).))) | 40.2 | -21.9
32 | GTCTAATCGAAAGATGAC (((..(((....)))))) | 31.6 | -14.8
33 | GTCTACCCGAAAGGGGAC (((..(((....)))))) | 36.2 | -13.8
34 | GTCTACCGAAAGGTGGAC (((.(((....))).))) | 60.6 | -41.5
35 | GTCTACGAAAGTAAGAC ((((((....))).))) | 46.5 | -24.2
36 | GTCTACGAAAGTAATGAC ((((((....)))..))) | 30.7 | -17.6
37 | GTCTACGAAAGTAGGGAC ((((((....)))..))) | 32.3 | -16.2
38 | GTCTACGAAAGTATAGAC ((((((....)))..))) | 36.2 | -24.4
39 | GTCTACGGAAACGTAGGC (.(((((....))))).) | 51.2 | -29.2
40 | GTCTAGGAAACTAGAC ((((((....)))))) | 50.8 | -39.2
41 | GTCTAGGGAAACCTAGAC (((((((....))))))) | 56.2 | -40.4
42 | GTCTAGGGAAACCTGGAC (((.(((....))).))) | 47.4 | -30.2
43 | GTCTATACGAAAGTAGAC (((..(((....)))))) | 36.7 | -21.8
44 | GTCTATGGAAACATAGAC (((((((....))))))) | 54.9 | -42.7
45 | GTCTATGGAAACGTAGAC (((((.(....).))))) | 43.7 | -31.8
46 | GTCTCCACGAAAGTGGAC (((..(((....)))))) | 32.2 | -7.36

Row | Sequence | Tm [1] [°C] | folding enthalpy [2] [kcal/mol]
47 | GTCTCCCGAAAGGGGAC (((.(((....)))))) | 54.8 | -31.4
48 | GTCTCCGAAAGGAAAGAC ((((((....)))..))) | 42.4 | -23.1
49 | GTCTCCGAAAGGAAGGAC ((((((....)))..))) | 36.2 | -16.5
50 | GTCTCCGAAAGGACGAC ((((((....))).))) | 46.7 | -27.5
51 | GTCTCCGCGAAAGCGGAC (((..(((....)))))) | 34.2 | -6.7
52 | GTCTCGAAAGAGAC (((((....))))) | 60.5 | -24.8
53 | GTCTCGGGAAACCGGGAC (((.(((....))).))) | 55.3 | -38.4
54 | GTCTCGGGAAACTGGGAC (((.(.(....).).))) | 37.2 | -29.3
55 | GTCTCTCGAAAGAGCGAC (((.(((....))).))) | 46.3 | -25.6
56 | GTCTGAGGAAACTCGGAC (((.(((....))).))) | 49.4 | -36.2
57 | GTCTGATCGAAAGATGAC (((..(((....)))))) | 30.1 | -19.8
58 | GTCTGCCGAAAGGCCGAC (((.(((....))).))) | 54.1 | -25.6
59 | GTCTGCGAAAGCAGGAC ((((((....))).))) | 57.8 | -11.4
60 | GTCTGCGGAAACGCAGGC (.(((((....))))).) | 63.9 | -19.6
61 | GTCTGCGGAAACGCGGAC (((.(((....))).))) | 63.7 | -39.2
62 | GTCTGCGGAAACGTAGAC ((((.((....)).)))) | 53.2 | -37.8
63 | GTCTGGGAAACCAGAC ((((((....)))))) | 58.3 | -38.3
64 | GTCTGGGCGAAAGCCGAC (((..(((....)))))) | 44.4 | -14.6
65 | GTCTGGGGAAACCCAGGC (.(((((....))))).) | 55.5 | -28.1
66 | GTCTGGGGAAACTCAGAC (((((.(....).))))) | 49.1 | -43.7
67 | GTCTGTCGAAAGACCGAC (((.(((....))).))) | 47.7 | -27.8
68 | GTCTGTCGAAAGACGAC (((.(((....)))))) | 51.5 | -28.6
69 | GTCTGTGGAAACACAAAC ((.((((....)))).)) | 28.1 | -12.3

Row | Sequence | Tm [1] [°C] | folding enthalpy [2] [kcal/mol]
70 | GTCTGTGGAAACACAGGC (.(((((....))))).) | 53.7 | -32.4
71 | GTCTGTGGAAACACGGAC (((.(((....))).))) | 53 | -34.9
72 | GTCTGTGGAAACATAGGC (.((.((....)).)).) | 31.3 | -16.4
73 | GTCTTAGAAATAAGAC ((((((....)))))) | 43.4 | -26.5
74 | GTCTTAGGAAACCAAGAC (((((.(....).))))) | 34.4 | -30.9
75 | GTCTTCACGAAAGTGGAC (((..(((....)))))) | 31.9 | -14.2
76 | GTCTTCGAAAGAACGAC ((((((....))).))) | 37.6 | -21.2
77 | GTCTTCGAAAGAATGGAC ((((((....)))..))) | 27.2 | -14.9
78 | GTCTTGGGAAACCAAGAC (((((((....))))))) | 62.1 | -46.4
79 | GTCTTGGGAAACTAAGAC (((((.(....).))))) | 42.8 | -34.9
80 | GTGAAACGAAAGTTCAC (((.(((....)))))) | 47.6 | -18.3
81 | GTGAAACGAAAGTTCCAC (((.(((....))).))) | 43.9 | -22.8
82 | GTGAAAGGAAACCTTCAC (((((.(....).))))) | 36.5 | -27
83 | GTGAAAGGAAACTCTCAC ((((.((....)).)))) | 26.5 | -12.6
84 | GTGAACCCGAAAGGGCAC (((..(((....)))))) | 38.9 | -15.8
85 | GTGAACCGAAAGGTACAC (((.(((....))).))) | 54.3 | -35.7
86 | GTGAACGAAAGTTCACAC ((((((....)))..))) | 66.6 | -10.8
87 | GTGAACGAAAGTTCCCAC ((((((....)))..))) | 29.7 | -10.9
88 | GTGAACGAAAGTTTTCAC ((((((....)))..))) | 31.1 | -15.6
89 | GTGAACGGAAACATTCAC (((((.(....).))))) | 35.4 | -31.7
90 | GTGAACGGAAACGCTCAC ((((.((....)).)))) | 47.6 | -31.5
91 | GTGAAGCGAAAGCTCCAC (((.(((....))).))) | 50 | -24
